KCNQ1 block = blocks the human KCNQ1 potassium channel | P51787 | AID 2642 | CHO-K1 KCNQ1, FluxOR thallium flux fluorescence; stronger effect = higher value | B-score at 10 µM | 310,000 compounds, 1.3% hits;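 active = compounds whose thallium flux B-score, printed positive for inhibition, exceeds three library SD while starting fluorescence stays within three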;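 note: channel opened by potassium depolarization with thallium stimulus after 20 min compound exposure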
Target sequence (P51787 whole entry, looked up): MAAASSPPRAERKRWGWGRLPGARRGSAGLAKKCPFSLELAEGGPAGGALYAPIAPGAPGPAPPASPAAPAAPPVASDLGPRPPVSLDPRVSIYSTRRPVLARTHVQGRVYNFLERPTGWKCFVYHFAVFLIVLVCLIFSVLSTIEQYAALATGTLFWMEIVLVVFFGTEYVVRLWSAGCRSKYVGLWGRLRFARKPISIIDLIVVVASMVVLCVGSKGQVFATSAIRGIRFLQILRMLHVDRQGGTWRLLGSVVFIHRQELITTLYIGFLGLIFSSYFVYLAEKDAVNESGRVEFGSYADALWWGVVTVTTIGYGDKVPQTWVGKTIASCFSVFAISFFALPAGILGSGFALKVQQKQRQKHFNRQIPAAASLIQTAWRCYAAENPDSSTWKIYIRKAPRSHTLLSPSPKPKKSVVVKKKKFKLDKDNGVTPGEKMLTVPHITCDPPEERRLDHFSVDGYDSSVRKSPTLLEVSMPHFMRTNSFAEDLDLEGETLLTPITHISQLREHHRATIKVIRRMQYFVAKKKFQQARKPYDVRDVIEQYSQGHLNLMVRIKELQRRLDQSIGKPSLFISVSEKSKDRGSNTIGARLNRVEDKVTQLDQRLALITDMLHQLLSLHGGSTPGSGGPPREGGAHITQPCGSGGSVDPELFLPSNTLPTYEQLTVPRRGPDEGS
KCNQ1 pot = potentiates or activates the human KCNQ1 potassium channel | B-score at 10 µM | CHO-K1 KCNQ1, thallium flux FluxOR fluorescence; stronger effect = higher value | P51787 | 310,000 compounds, 0.35% hits;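 active = fluorescence ratio B-score, a plate-corrected score, at least three library SD, with initial intensity B-score within 5 SD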
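Test system: CHO-K1 cells stably expressing KCNQ1 / Medium: assay buffer / Also added: depolarizing K+/Tl+ stimulus, K2SO4 and Tl2SO4 each 12.5 mM in 5x stock / Incubation: 90 min dye loading and 20 min compound exposure, both at room temperature / Signal: thallium influx via FluxOR fluorescence, kinetic imaging / Evaluation: B score of baseline-normalized fluorescence ratio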
Cl transport mod = modulates chloride dependent transport by human KCC2; 190,000 compounds, 2.2% hits; KCC2 cells, thallium flux FluoZin-2 fluorescence; AID 1456; Q9H2X9; B-score of Tl+ flux slope (higher = more flux/activation; lower = inhibition) at 10 µM;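 active = thallium flux slope and its plate-corrected score both differing from the plate sample mean at a set confidence after two filtering rounds, in either direction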;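 note: slope of fluorescence scaled to starting intensity during 10 to 20 s after thallium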
KCNK9 block = human KCNK9 channel inhibition. B-score at 10 µM. HEK293 KCNK9, FluxOR thallium flux fluorescence; stronger effect = lower value. 310,000 compounds, 1.2% hits. Q9NPC2;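 active = ratio B-score over 3 SD below the library mean, with starting fluorescence within 5 SD of its mean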;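 note: negative B-score means less thallium flux so channel inhibition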
KCNK3 inh = human KCNK3 channel inhibition, primary screen. AID 602410. 340,000 compounds, 0.84% hits. CHO-KCNK3 thallium flux, FluxOR fluorescence; stronger effect = lower value. O14649. B-score at 10 µM;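 active = B-score under library mean minus 4 SD, starting fluorescence ratio at most library mean plus 5 SD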;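 note: more negative B-score means stronger inhibition of thallium flux through KCNK3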
hERG rescue = hERG (human) protection from proarrhythmic block | 310,000 compounds, 0.51% hits | CHO-hERG, FluxOR thallium flux, dofetilide IC70 present | activation (rescue from dofetilide block), less the hit threshold, % at 10 µM | Q12809;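 active = activation above the mean of controls blocked by dofetilide plus 5 SD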;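 note: thallium influx through hERG after potassium depolarization seen as dye fluorescence rise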
KCNK9 block conf = confirmation of human KCNK9 potassium channel inhibitors | inhibition, % at 10 µM | HEK293 KCNK9 cells, FluxOR thallium flux fluorescence | shares compounds with KCNK9 block | AID 492992 | 4,900 compounds, 43% hits;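 active = thallium signal inhibited by more than 5 SD of the compound-free buffer control wells, on both duplicate plates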
Kir2-1 spec = tests whether KCNK9 modulators also affect mouse Kir2.1. Kir2.1 cells, FluxOR thallium flux fluorescence. 4,900 compounds, 4% hits. shares compounds with KCNK9 block. inhibition, % at 10 µM;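 active = thallium signal drop more than 5 SD beyond the mean of the no-compound control wells, seen in both duplicate plates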;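 note: signal is fluorescence rise after thallium addition divided by baseline fluorescence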
HEK293 Tl ctr = second counter-screen for KCNK9 modulators: effect in non-induced cells; shares compounds with KCNK9 block; non-induced KCNK9-HEK293, FluxOR thallium flux; AID 492997; inhibition, % at 10 µM; 4,900 compounds, 40% hits;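 active = thallium signal drop beyond 5 SD of the untreated control mean, on both duplicate plates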
Hits are given with their value; . = inactive; / = no result shown. The list is not random: actives were taken first. Their share in the collection is about 4.1%.

SMILES	KCNQ1 block	KCNQ1 pot	Cl transport mod	KCNK9 block	KCNK3 inh	hERG rescue	KCNK9 block conf	Kir2-1 spec	HEK293 Tl ctr
COc1ccc(Oc2ccc(N/C=C/C(=O)C(C)(C)C)cc2)cc1	.	.	.	.	.	.	.	.	.
O=c1c(CN2CCN(c3cccc(Cl)c3)CC2)coc2c(Cl)cc(Cl)cc12	.	.	.	.	.	.	.	.	.
O=C(Cc1coc2ccc3ccccc3c12)NC1CCCc2ccccc21 (stereo not drawn)	.	.	.	-11	.	.	66%	.	36%
COCCNC(=S)N1CCN(c2nc(-c3ccccc3)cs2)CC1	.	.	/	.	.	.	/	/	/
C=CCNc1nc2ccccc2nc1NS(=O)(=O)c1ccc(OC)cc1	.	.	/	.	.	.	/	/	/
N#CC1(Cc2ccccc2)c2ccccc2C=CN1C(=O)c1ccccc1 (stereo not drawn)	6	.	.	-9.8	.	.	46%	.	31%
CC(C)(C)C(=O)Nc1ccc(C(=O)N/N=C/c2ccccc2OC(=O)c2ccc(Cl)cc2)cc1	.	.	.	.	.	.	/	/	/
CCCCC[C@H]1CN(Cc2ccccc2)C(=O)[C@@H]1CC(=O)NCc1ccc(OC)cc1	.	.	/	.	.	.	.	.	28.5%
Cc1ccc(CN2CCN(/N=C\C(Br)=C\c3ccccc3)CC2)cc1	.	.	.	.	.	.	.	.	.
CCOc1cc(C(=O)NC(C)CCc2ccccc2)cc(OCC)c1OCC (stereo not drawn)	.	.	/	.	.	.	.	.	.
O=C(Nc1ccc(Cl)cc1C(=O)Nc1ccc(Br)cn1)c1ccco1	.	.	.	-12	.	.	53%	.	.
CCOc1ccccc1NC(=O)CSc1nc(=O)n(Cc2ccncc2)c2c1CCC2	.	.	/	.	.	.	/	/	/
CC(C)CN(C(=O)CN1CCN(c2cccc(Cl)c2)CC1)c1c(N)n(CC(C)C)c(=O)[nH]c1=O	.	.	.	.	.	.	/	/	/
COc1ccc(-n2c(SCC(=O)Nc3ccc(Cl)cc3)nc(O)c(Cc3ccccc3)c2=O)cc1	.	.	/	.	.	.	.	.	.
Cc1cc(C(=O)Cn2nnc(-c3ccc(Cl)cc3)n2)c(C)n1-c1ccccc1	.	.	.	.	.	.	.	.	.
Cc1cccc(C(=O)N2CCC(=O)N(C(COCc3ccc(Cl)cc3)Cc3ccccc3)CC2)c1 (stereo not drawn)	.	.	.	.	.	.	/	/	/
COc1ccc(Nc2nc(-c3cccc([N+](=O)[O-])c3)nc3ccccc23)c(OC)c1	.	.	.	.	.	.	/	/	/
CN(C)S(=O)(=O)c1ccc(NC(=O)C2CC3C=CC2C3)cc1 (stereo not drawn)	.	.	.	.	.	.	/	/	/
CCCN(CC(=O)Nc1ccc(C)cc1Br)CC(=O)Nc1ccc(F)c(F)c1F	.	.	.	-9.9	.	.	64%	.	39%
COC(=O)CSc1nc(-c2ccccc2)cc(-c2ccco2)c1C#N	.	.	.	-8.9	.	.	31%	.	28%
CSCC(O)Cn1[nH]c(=O)c2cc(Cl)c(Cl)cc2c1=O (stereo not drawn)	.	.	/	.	.	.	/	/	/
CSc1nc(C)c(Cc2ccccc2)c(=O)[nH]1	.	.	.	.	.	.	/	/	/
COc1cc([N+](=O)[O-])ccc1NC(=S)NNC(=O)c1ccc2c(c1)OCO2	10	.	/	.	.	.	.	.	.
Cc1ccc(S(=O)(=O)N(C)C)cc1NC(=O)CN1CCN(Cc2ccccc2)CC1	.	.	.	.	.	.	/	/	/
CN(C)c1cccc2c1c(NC(=O)c1ccc(F)cc1)nn2C	.	.	.	.	.	.	/	/	/
SMILES	KCNQ1 block	KCNQ1 pot	Cl transport mod	KCNK9 block	KCNK3 inh	hERG rescue	KCNK9 block conf	Kir2-1 spec	HEK293 Tl ctr
Cc1ccc(OCCCCN(C)Cc2ccccc2)c(Br)c1	.	.	.	.	.	.	.	80%	.
Cc1ccccc1/C=C/c1nc2ccccc2c(=O)n1CCc1ccccc1	.	.	.	-11	.	.	24%	.	33%
Cc1ccc(S(=O)(=O)N2CCN(Cc3ccsc3)CC2)cc1	.	.	.	.	.	.	/	/	/
CSc1cccc(NC(=S)N2CCC(c3ccccc3)C2)c1 (stereo not drawn)	.	.	/	.	.	.	.	.	.
Cc1ccc(SCCN2CCN(CCc3ccccc3)CCC2=O)cc1	.	.	.	.	.	.	.	.	.
CCn1c(=O)c2c(n3cnnc13)-c1ccccc1CC21CCCCC1	.	.	.	.	.	.	/	/	/
CCOC(=O)C1(CCOc2ccccc2)CCN(Cc2cccn2-c2ncccn2)CC1	.	.	/	.	.	.	.	.	.
COc1ccc(C(=NNc2ccccc2C(=O)O)c2ccc(OC)cc2)cc1	.	.	.	.	.	.	/	/	/
Cc1cccnc1NC(=O)CSc1nnc(CNC(=O)c2cccc([N+](=O)[O-])c2)n1C	.	.	/	.	.	.	/	/	/
O=C(C[C@H]1C(=O)N(Cc2ccccc2)C[C@@H]1Cc1ccccc1)Nc1ccccc1	.	.	/	.	.	.	.	.	.
COc1ccc(/C=C(/NC(=O)c2ccccc2)C(=O)N2CCCCC2)cc1	.	.	/	.	.	.	/	/	/
O=C(O)CCCCCn1c(SCC(=O)c2ccc(O)c(O)c2)nc2ccsc2c1=O	.	.	.	.	.	.	/	/	/
COc1ccc(-n2c(SCC(=O)/C(C#N)=C(\C)N)nc3ccccc3c2=O)cc1OC	.	.	.	.	.	.	/	/	/
O=C(Oc1ccccc1)c1cccc2cccc(C(=O)Oc3ccccc3)c12	.	.	.	-9.22	.	.	42.5%	.	26.0%
O=C(O)c1ccc(N2C(=O)CC(N3C(=O)/C(=C/c4ccc(Cl)cc4)SC3=S)C2=O)cc1 (stereo not drawn)	.	.	.	.	.	.	.	.	.
Fc1ccc2c(c1)C1C=CCC1C(c1cc3c(cc1Br)OCO3)N2 (stereo not drawn)	.	.	.	-13	.	.	49%	.	48%
Cc1ccc2c(c1)nc(NCCO)n2C	.	.	/	.	.	.	/	/	/
CCN(CC)c1ccc(/C=C/C(=O)C2C(=O)C=C(C)OC2=O)cc1 (stereo not drawn)	.	.	.	-9.53	.	.	86.5%	101.0%	85.0%
CCOc1ccc(C(C)=O)cc1CSc1nnc(-c2ccoc2C)n1N	.	.	.	-9.2	.	.	45%	.	30%
CCCCCCCCC[n+]1cccc2c3ccccc3ccc21	.	.	/	-17	.	.	70%	90%	30%
O=C(CCC1CCN(C(=O)c2cc(C(F)(F)F)ccc2Cl)CC1)NC1CC1	.	.	/	.	.	.	/	/	/

From PubChem
